# System: MS2 coat protein
# Experiment: apparent Kd, MS2 coat protein; higher = weaker binding; RNA-MaP array; FMN 200 µM where present
# Method in brief: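 Apparent Kd: the median of filtered binding-curve fits from single clusters. Designs were transcribed on Illumina sequencing-chip clusters by stalled E. coli RNA polymerase and titrated with SNAP-549-labelled MS2 coat protein from 0.7 or 1.5 nM, doubling to 3 µM, in 100 mM Tris-HCl pH 7.5, 80 mM KCl, 4 mM MgCl2, BSA, DTT, yeast tRNA and Tween-20. Each series ran without and then with constant ligand, and green signal was normalised to red-channel RNA signal and control-cluster median Fmax.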
# [1] = designed as: ON switch for flavin mononucleotide, no ligand
# [2] = ligand present: flavin mononucleotide, designed as: ON switch for flavin mononucleotide
# [3] = designed as: OFF switch for flavin mononucleotide, no ligand
# [4] = ligand present: flavin mononucleotide, designed as: OFF switch for flavin mononucleotide
Sequence,apparent Kd [1],apparent Kd [2],apparent Kd [3],apparent Kd [4]
GGUCGUCACAUAUACAUGAGGAUCACCCAUGUGAAAACACAUGAGGAUAUGGAUCCUAAUUGGAUCCAGAAGGCAUGGACGACC,42.1 nM,7.63 nM,,
AAGGGACAUGAGGAUCACCCAUGUGAGGAUAUAUAAAUGUACCCGAUGGGAGUACACAAUAGAAGGCGCGGCUA,,,40.7 nM,32.8 nM
GAUACACAUGAGGAUCACCCAUGUGAGGAUAUGCGUACGUUGUCCGUAGGCGACGUGCGCAGAAGGCGCGAGGU,,,41.4 nM,36.2 nM
AGCGUACAAGCUAACAUGAGGAUCACCCAUGUGGUCUCAUGCGAGGAUAUCGGGAAGGAGGAUUCCGAGAAGGUGCGGUGAGCC,182 nM,43.8 nM,,
ACGUUUUAUGCAGGAUAUUGACAUAUAUUUAAACAAGAAGGGCAUUACAUGAGGAUCACCCAUGUUAUAAUGGUAUUUAAGUUC,,,14.7 nM,15.6 nM
GGUUGUCAUCGUCAUCCUUUCGGUACAUGAGGAUCACCCAUGUAGGAUAUGCUGCGCUCGGUGUGGCAGAAGGGCGUGUGUGUU,,,23.8 nM,40.3 nM
UGUCGGAGCAGAGGAUAUUACAUGAGGAUCACCCAUGUAUGAACCAAUAACUGGAAACAGCAAUGUAAGAAGGCUGCUCCGACA,,,7.6 nM,42.5 nM
AAAACAUGAGGAUCACCCAUGUAAAGAACGGUUAAUAGAAGUGAGGAUAUACUAAAUUUUAGGUAGUAGAAGGCACUGGGUACA,21.5 nM,22.5 nM,,
GCGGGUCCGGAGAAGGGUACCGUGGGUAUGAUACAUGAGGAUCACCCAUGUACAGGAUAUCCGGCAAAGAUGUGGCUAAGAGGG,,,257 nM,34.5 nM
GGGUACAUCGGAGGAUAUCAUGUAAAUACAUGAGGAUCACCCAUGUCGAUGGAGACAUCGGAGAUUGAGAAGGCCGAUUUACCG,184 nM,8.4 nM,,
CCUAGUUGGUAAGGAUAUCCUACACUGUUCUGACCCGUGCGAGCUACAUGAGGAUCACCCAUGUGGGAGAAGGUGCGUCAACGC,,,18.2 nM,17.9 nM
ACAUGAGGAUCACCCAUGUAUACAUAGGAUAUUGAGGAUCAGGGAUGUUUUACAGGAUAUGUCUACAAGAAGGAUGCAAGUACA,32.7 nM,29.1 nM,,
UGUAUGGACAGAGGAUAUACGGAUAGGAUCUACUAUCUUUCUCAAAUAACAUGAGGAUCACCCAUGUAGAAGGCUGUCCAUACU,,,22.4 nM,136 nM
UUGGACGUCGUAGGAUAUGUAGGAUAGUCCUACAUGAGGAUCACCCAUGUUGACAUGGAAGAAGGACAGAAGGACGAUGUCCAU,553 nM,35.4 nM,,
GAGUGGUGGAGAGGAUAUGCAUUGUUAUUCACUGUAGAAGGUUCUAACAUGAGGAUCACCCAUGUAGGACUAUUCCUGUGUUUU,13.5 nM,11.1 nM,,
GCCAGAGCAGGAUAUUCAAUAUCACACAUGAGGAUCACCCAUGUCCGGCGAAAGCUGGAGGGAGAAGGGCUCUGGC,,,62.6 nM,18.7 nM
AAUUUAAUACAUGAGGAUCACCCAUGUAAAUUAAUUAAGAUCUAGGAUAUCAGCUCGAUUAGAGCUGAGAAGGAGAUCACAUGU,16.6 nM,13.2 nM,,
AUCAGCUCGUCAGGAUAUACAUCACUGCUUCGGCAGUGUAUUAAGGUCACAUGAGGAUCACCCAUGUAGAAGGGACGAGCUGAU,,,21.2 nM,142 nM
GUCAGCUCGUGAGGAUAUACAACACUGCUUCGGCAGUGUAUUAAGUUCACAUGAGGAUCACCCAUGUAGAAGGCACGAGCUGAU,,,5.56 nM,6.8 nM
GUAGCAUACCGAGGAUAUUCAUACCGGAAACGGACAUGAGGAUCACCCAUGUGGCGAAAGCCUUGGGAGAAGGCGGUAUGCUAC,638 nM,22.8 nM,,
UGUUGUAUUACAGGAUAUCUAUUAUUUUUUUUUAGAGAAGGGUAUUCACAUGAGGAUCACCCAUGUAUAUACGAGGAAGUUGUG,59.8 nM,62 nM,,
CUUUUGUGAGGAUAUUCGUAGUAGGGUCAUGGCACUAUUACGGAGAAGGCACAUGAGGAUCACCCAUGUACCUU,,,15.1 nM,26.4 nM
AGUUACAUGAGGAUCACCCAUGUGUAUAGGGCAACCUAUAGACAGGAUAUCCGGCAUGCGGCCUAGGAGAAGGGUCAAAGAAGA,91.5 nM,429 nM,,
GCCUCACAUGAGGAUCACCCAUGUCAGGAUAUGCCGAUCUUAUGGUCUGGUACGACGAGCAGAAGGGACAUGCA,,,19.5 nM,57.9 nM

Sequence,apparent Kd [1],apparent Kd [2],apparent Kd [3],apparent Kd [4]
AAAAUGUGAGGAUAUCACGGAACUCCGCGUGACGGAGCUCCUGAGAAGGCACAUGAGGAUCACCCAUGUCCUGU,,,52.8 nM,276 nM
AACAAGUUAGGAUAUGCUGCUCGUCACAAAAGUGAUGAGUAGCAGAAGGAACAUGAGGAUCACCCAUGUAAAGA,,,29.3 nM,23.7 nM
AUAGGCCUAGGAUAUACAUGAGGAUCACCCAUGUUAAUACUUCAAUCAAGUUAAUAGUGUAGAAGGAGGAAUAA,,,27.6 nM,32.4 nM
UGUCACGUAGUAGGAUAUGACAUGAGGAUCACCCAUGUUAACUCUAACCUCGAGGAUCGUCAUGGUCAGAAGGACUCAGACAAG,,,209 nM,75.9 nM
UUGCGGUAGGAGAAGGACAGAGGCGGAAACACAUACAUGAGGAUCACCCAUGUAGGAUAUCCUACCUAACGCGGACUCCUCCAG,,,5.85 nM,6.43 nM
AUGCUAGUGUGAGGAUAUCAACAUGAGGAUCACCCAUGUUGGAAGUACCCGACAUGAGGUACGGAUGAGAAGGUACAUUAGCAU,,,15.6 nM,25.3 nM
UGAAAUCAUGUAGGAUAUGCAUGGCGAAGCUACGCAGAAGGACAUGAGGAUCACCCAUGUUCUGGCUACCGAGUUCGGUGGCAA,,,22.1 nM,105 nM
AGGAUUAAAGGGAAUAACAUGAGGAUCACCCAUGUAUGGGAGAGAAGGCAUAUCGGAGGACGAUAUGAGGAUAUUUAAAAUUUA,121 nM,38.3 nM,,
ACAUGAGGAUCACCCAUGUGUGCAUAGGAUAUUGUGGAUUAGGGAUGUUUUUUUGGAUUUGCCUACAAGAAGGAUGAAAGUGUU,14.3 nM,12.6 nM,,
UGCUGUGUCAGAGGAUAUACUCUAAUAAUCCAUUGCAAAUAGCGAUGGACAUGAGGAUCACCCAUGUAGAAGGCUGGCACAGCA,,,70.2 nM,152 nM
UCGGCGCGAGGAUAUGCGGUUGCUUGGUAGGGUCGUGGCGUACAUGAGGAUCACCCAUGUAGAAGGCGCGCCGC,,,19.6 nM,25.9 nM
UAGCUUGAUUCUCGUGUAUACAUGAGGAUCACCCAUGUGACGCAGGAUAUAGGCGUGUUAGUAGCCUAGAAGGGCGAGCAGCGU,,,153 nM,235 nM
CGCGGACAAGAGAAGGCCAGACCUUGGAACCUAAGGCACCGCUAGGCAUGGAGGAUAUCUUGACAUGAGGAUCACCCAUGUACA,109 nM,40.9 nM,,
ACCAUUUACUAAUUAUCUAUACAUGAGGAUCACCCAUGUUAAGAGGAUAUCAUCGUUCGCCGCGUUGAGAAGGCUUAGCAUUCG,,,26.4 nM,101 nM
AUAUGUUAUUAGGAUAUUAAUGCGCGGUCGCAUUAAGAAGGAGUGACAUGAGGAUCACCCAUGUACCACGCUCA,,,24.3 nM,23.3 nM
CAGUACAGAGGAUAUACAUGAGGAUCACCCAUGUGUUUCAGCUAGGAGACUAGCGAGUGUAGAAGGCUGUACUG,,,37.4 nM,360 nM
UUGGCGACGUAGAAGGGUGACAUGAGGAUCACCCAUGUGCCGAUAUUCCUCGAGAUAUGUCGGCCACAGGAUAUACGUGCCAUC,51.8 nM,98.6 nM,,
AUAAUUAUAUAUUUCACAAGAAUCAGAAGGCGUUACAUGAGGAUCACCCAUGUUUUGUAUAGUAACGAGGAUAUGAUAUGGAAA,,,15.2 nM,14 nM
GGAGAGGAAACAUGAGGAUCACCCAUGUGAGUGGUCCGAAUAUAGGAUAUCCACACGAGAAGUGUGGAGAAGGAUAACCUCUCC,,,73 nM,90.2 nM
GUAUCAUACCAAGGAUAUUUAGGACUUUGAUAGACAUGAGGAUCACCCAUGUGGCGUUAGUCACGGGAGAAGGUGGUAUGAUAC,57.4 nM,18.4 nM,,
AAUCCACAUGAGGAUCACCCAUGUGAGGAUAUGAUACUAUGUACUUCGGUACAUAGUAUCAGAAGGCACAUAAA,,,24.1 nM,81 nM
ACAAAUCGAGGAUAUACAUGAGGAUCACCCAUGUGGAGUCCACUGCGCGGUUCUCAGCGUAGAAGGCGAAAACA,,,46.3 nM,89.8 nM
AGACGCAUGCAGAAGGACGACAUGAGGAUCACCCAUGUGGUCGGUAGGGUCGUAGGAUAUGCAAGGCGUUGCGAGCCAACUGUG,,,118 nM,26.9 nM
UGUUGUAUUACAGGAUAUCUAUUAUUUUUAAUUAGAGAAGGGUAUUCACAUGAGGAUCACCCAUGUAUAUACGAGGAAGUUGUG,35.2 nM,35.8 nM,,

# From the EternaBench riboswitch data
